Source: ChEMBL document CHEMBL5325390, “1,2,4-Triazole-3-thione analogues with an arylakyl group at position 4 as metallo-β-lactamase inhibitors” (Bioorg Med Chem, 2022)

Columns and labels:
[1] = target: T1, Angiotensin-converting enzyme (Oryctolagus cuniculus) (UniProt P12822); conditions: Lung, dose 100.0 nM
T1 sequence (whole entry): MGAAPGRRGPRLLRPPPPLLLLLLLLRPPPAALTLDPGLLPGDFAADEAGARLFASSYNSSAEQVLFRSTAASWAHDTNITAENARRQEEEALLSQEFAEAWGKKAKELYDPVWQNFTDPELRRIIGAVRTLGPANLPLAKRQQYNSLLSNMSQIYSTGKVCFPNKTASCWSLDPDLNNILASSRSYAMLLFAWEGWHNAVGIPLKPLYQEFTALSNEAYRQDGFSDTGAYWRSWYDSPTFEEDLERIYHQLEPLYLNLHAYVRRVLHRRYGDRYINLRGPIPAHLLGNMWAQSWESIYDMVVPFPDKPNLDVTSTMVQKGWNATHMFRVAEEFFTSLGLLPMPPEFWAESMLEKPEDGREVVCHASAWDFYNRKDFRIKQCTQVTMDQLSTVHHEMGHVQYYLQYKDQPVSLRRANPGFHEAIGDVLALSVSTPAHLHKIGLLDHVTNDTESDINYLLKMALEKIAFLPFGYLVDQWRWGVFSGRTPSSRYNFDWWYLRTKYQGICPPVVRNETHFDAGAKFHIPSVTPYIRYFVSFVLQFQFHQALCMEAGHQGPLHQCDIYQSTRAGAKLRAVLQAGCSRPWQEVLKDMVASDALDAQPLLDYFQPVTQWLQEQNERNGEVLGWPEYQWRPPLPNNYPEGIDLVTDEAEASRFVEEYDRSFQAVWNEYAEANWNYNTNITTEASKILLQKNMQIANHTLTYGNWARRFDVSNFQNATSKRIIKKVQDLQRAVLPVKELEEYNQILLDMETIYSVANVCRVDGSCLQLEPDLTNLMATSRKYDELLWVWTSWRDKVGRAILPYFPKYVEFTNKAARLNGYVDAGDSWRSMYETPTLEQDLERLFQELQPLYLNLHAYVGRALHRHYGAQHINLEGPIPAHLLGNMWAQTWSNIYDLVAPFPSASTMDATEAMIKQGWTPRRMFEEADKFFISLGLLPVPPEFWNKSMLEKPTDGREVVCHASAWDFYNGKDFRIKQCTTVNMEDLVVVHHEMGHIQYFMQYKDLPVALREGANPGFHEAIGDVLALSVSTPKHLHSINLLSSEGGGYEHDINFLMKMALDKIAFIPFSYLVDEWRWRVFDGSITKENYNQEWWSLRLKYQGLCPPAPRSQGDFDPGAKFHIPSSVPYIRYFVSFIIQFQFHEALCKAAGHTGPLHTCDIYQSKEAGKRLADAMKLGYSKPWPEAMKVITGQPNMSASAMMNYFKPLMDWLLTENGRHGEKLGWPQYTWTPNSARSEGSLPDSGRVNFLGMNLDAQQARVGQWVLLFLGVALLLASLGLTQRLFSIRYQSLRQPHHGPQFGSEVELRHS

[2] = system: metallo-β-lactamase IMP-1 (Pseudomonas aeruginosa); assay: Inhibition of IMP1 (unknown origin) expressed in Escherichia coli BL21(DE3) assessed as substrate hydrolysis at 200 uM by UV-Vis spectrophotometric analysis relative to control
[3] = system: Klebsiella pneumoniae; assay: Antimicrobial synergistic activity against blaVIM-4-producing multidrug-resistant Klebsiella pneumoniae VA416/02 clinical isolate assessed as meropenem MIC at 32 ug/ml by CLSI based broth microdilution method (reference value: 16 ug/ml); type: functional; conditions: dose 32 µg/ml
[4] = system: Klebsiella pneumoniae; assay: Antimicrobial synergistic activity against blaVIM-1-producing multidrug-resistant Klebsiella pneumoniae 7023 clinical isolate assessed as meropenem MIC at 32 ug/ml by CLSI based broth microdilution method (reference value: 16 ug/ml); type: functional; conditions: dose 32 µg/ml
[5] = system: Escherichia coli; assay: Synergistic antimicrobial activity against blaNDM-1-producing multidrug-resistant Escherichia coli SI-004M clinical isolate assessed as meropenem MIC at 32 ug/ml by CLSI based microdilution method (reference value: 64 ug/ml); type: functional; conditions: dose 32 µg/ml
[6] = Binding affinity to VIM-4 (unknown origin) expressed in Escherichia coli BL21(DE3) assessed as inhibition constant by measuring rate of substrate hydrolysis by UV-Vis spectrophotometric analysis
How it was run: (§1)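 Purified MBL (1–70 nM) with 150 µM imipenem or meropenem as reporter substrate, 50 mM HEPES pH 7.5, 30 °C. Hydrolysis followed by absorbance at 300 nm without and with inhibitor (0.5 µM–1 mM). Ki from the slope of v0/vi vs [I] under a competitive model, or from Dixon plots varying inhibitor and substrate. […] Triplicate, mean ± SD.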

[7] = Binding affinity to VIM-2 (unknown origin) expressed in Escherichia coli BL21(DE3) assessed as inhibition constant by measuring rate of substrate hydrolysis by UV-Vis spectrophotometric analysis
How it was run: as §1

[8] = system: HeLa; assay: Cytotoxicity against human HeLa cells assessed as induction of cell lysis upto 250 uM measured for 72 hrs by realtime-glo MT assay; type: toxicity, cell-based
How it was run: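 HeLa cells at 1,500 cells/well exposed to compound up to 250 µM for up to 72 h. Viability read by RealTime-Glo MT luminescent assay. Triplicate.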

[9] = target: Beta-lactamase VIM-1 (Bacteria, UniProt Q8GDC1); assay: Binding affinity to VIM-1 (unknown origin) expressed in Escherichia coli BL21(DE3) assessed as inhibition constant by measuring rate of substrate hydrolysis by UV-Vis spectrophotometric analysis
How it was run: as §1

[10] = target: T1, Angiotensin-converting enzyme (Oryctolagus cuniculus); assay: Inhibition of rabbit lung angiotensin-converting enzyme at 100 uM using Abz-Gly-Phe-(NO2)-Pro as substrate by fluorescence based microplate reader analysis relative to control; type: tissue-based
How it was run: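 Rabbit lung ACE, 1.5 mU per well, in 150 mM Tris, 750 mM NaCl, pH 8.3, with Abz-Gly-Phe(NO2)-Pro substrate. Blank-corrected fluorescence of released Abz-Gly-OH (ex 316, em 413 nm) followed up to 90 min. Test compounds at 100 µM; captopril control at 100 nM. Inhibition % = 100 − (vi/v0 × 100).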

[11] = target: Metallo-beta-lactamase type 2 (Bacteria, UniProt C7C422); assay: Binding affinity to NDM1 (unknown origin) expressed in Escherichia coli BL21(DE3) assessed as inhibition constant by measuring rate of substrate hydrolysis by UV-Vis spectrophotometric analysis; conditions: read-out: Ki
How it was run: as §1

[12] = target: T2, Angiotensin-converting enzyme (Oryctolagus cuniculus, UniProt P12822); assay: Binding affinity to rabbit lung angiotensin-converting enzyme assessed as inhibition constant
T2 sequence (P12822 whole entry): T1 sequence (whole entry)

[13] = system: metallo-β-lactamase IMP-1 (Pseudomonas aeruginosa); assay: Inhibition of IMP1 (unknown origin) expressed in Escherichia coli BL21(DE3) assessed as substrate hydrolysis at 100 uM by UV-Vis spectrophotometric analysis relative to control
[14] = system: metallo-β-lactamase L1 (Stenotrophomonas maltophilia); assay: Inhibition of L1 (unknown origin) expressed in Escherichia coli BL21(DE3) assessed as substrate hydrolysis at 100 uM by UV-Vis spectrophotometric analysis relative to control
[15] = target: Metallo-beta-lactamase type 2 (Bacteria) (UniProt C7C422); assay: Inhibition of NDM1 (unknown origin) expressed in Escherichia coli BL21(DE3) assessed as substrate hydrolysis at 100 uM by UV-Vis spectrophotometric analysis relative to control
How it was run: (§2)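 Single-point screen at 100 or 200 µM inhibitor against purified MBL (1–70 nM) with 150 µM imipenem or meropenem reporter substrate, 50 mM HEPES pH 7.5, 30 °C. Initial hydrolysis rate read by absorbance at 300 nm and compared with the uninhibited reaction. Triplicate.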

[16] = Binding affinity to IMP1 (unknown origin) expressed in Escherichia coli BL21(DE3) assessed as inhibition constant by measuring rate of substrate hydrolysis by UV-Vis spectrophotometric analysis; conditions: read-out: Ki
How it was run: as §1

[17] = system: Klebsiella pneumoniae; assay: Synergistic antimicrobial activity against blaVIM-4-producing multidrug-resistant Klebsiella pneumoniae VA416/02 clinical isolate assessed as fractional inhibitory concentration index in presence of meropenem by checkerboard assay; type: functional
[18] = system: metallo-β-lactamase VIM-2 (Pseudomonas aeruginosa); assay: Inhibition of VIM-2 (unknown origin) expressed in Escherichia coli BL21(DE3) assessed as substrate hydrolysis at 100 uM by UV-Vis spectrophotometric analysis relative to control
[19] = system: metallo-β-lactamase VIM-2 (Pseudomonas aeruginosa); assay: Inhibition of VIM-2 (unknown origin) expressed in Escherichia coli BL21(DE3) assessed as substrate hydrolysis at 200 uM by UV-Vis spectrophotometric analysis relative to control
[20] = system: metallo-β-lactamase VIM-4 (Pseudomonas aeruginosa); assay: Inhibition of VIM-4 (unknown origin) expressed in Escherichia coli BL21(DE3) assessed as substrate hydrolysis at 200 uM by UV-Vis spectrophotometric analysis relative to control
[21] = target: Beta-lactamase VIM-1 (Bacteria) (UniProt Q8GDC1); assay: Inhibition of VIM-1 (unknown origin) expressed in Escherichia coli BL21(DE3) assessed as substrate hydrolysis at 100 uM by UV-Vis spectrophotometric analysis relative to control
How it was run: as §2

[22] = target: Beta-lactamase VIM-1 (Bacteria) (UniProt Q8GDC1); assay: Inhibition of VIM-1 (unknown origin) expressed in Escherichia coli BL21(DE3) assessed as substrate hydrolysis at 200 uM by UV-Vis spectrophotometric analysis relative to control
How it was run: as §2

[23] = target: Metallo-beta-lactamase type 2 (Bacteria) (UniProt C7C422); assay: Inhibition of NDM1 (unknown origin) expressed in Escherichia coli BL21(DE3) assessed as substrate hydrolysis at 200 uM by UV-Vis spectrophotometric analysis relative to control
How it was run: as §2

[24] = system: metallo-β-lactamase VIM-4 (Pseudomonas aeruginosa); assay: Inhibition of VIM-4 (unknown origin) expressed in Escherichia coli BL21(DE3) assessed as substrate hydrolysis at 100 uM by UV-Vis spectrophotometric analysis relative to control

Metallo-beta-lactamase type 2 (Bacteria), sequence (C7C422 whole entry): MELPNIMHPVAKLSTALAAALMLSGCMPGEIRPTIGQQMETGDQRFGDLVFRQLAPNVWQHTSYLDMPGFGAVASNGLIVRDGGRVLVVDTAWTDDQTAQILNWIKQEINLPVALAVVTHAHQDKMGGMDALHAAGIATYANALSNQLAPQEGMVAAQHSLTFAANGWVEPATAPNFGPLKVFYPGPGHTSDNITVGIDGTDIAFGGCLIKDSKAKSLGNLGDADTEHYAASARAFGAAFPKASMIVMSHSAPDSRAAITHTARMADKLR
Metallo-beta-lactamase type 2, sequence (C7C422 whole entry): as above

SMILES	inhibition [2]	inhibition [13]	inhibition [15]	inhibition [18]	inhibition [19]	inhibition [20]	inhibition [21]	inhibition [22]	inhibition [23]	MIC [3]	MIC [4]	MIC [5]	Ki [6]	Ki [7]	Ki [9]	inhibition [10]	Ki [11]	Ki [12]	Ki [16]	FIC [17]	further results
C[C@H](CS)C(=O)N1CCC[C@H]1C(=O)O	–	–	–	–	–	–	–	–	–	–	–	–	–	–	–	–	–	–	–	–	inhibition [1]: 96%
Oc1ccc(CCn2c(-c3cccc(-c4ccccc4)c3)n[nH]c2=S)c(O)c1	< 50%	< 30%	–	–	–	–	–	–	–	4 µg/mL	2 µg/mL	32 µg/mL	820 nM	1300 nM	410 nM	35%	14.3 µM	55 µM	–	–	Activity [8]: Non-Toxic
S=c1[nH]nc(-c2ccccc2)n1CCCc1ccccc1	–	–	< 30%	–	–	–	–	–	–	2 µg/mL	2 µg/mL	64 µg/mL	900 nM	740 nM	560 nM	50%	–	30 µM	14 µM	0.25	inhibition [14]: < 30%
Oc1ccc(CCn2c(-c3cccc(-c4ccccc4)c3)n[nH]c2=S)cc1O	–	–	–	–	–	–	–	–	–	2 µg/mL	16 µg/mL	32 µg/mL	680 nM	1700 nM	1300 nM	–	17.4 µM	–	9.2 µM	0.48	–

Now from value to compound, other results behind:

inhibition [2]	inhibition [13]	inhibition [15]	inhibition [18]	inhibition [19]	inhibition [20]	inhibition [21]	inhibition [22]	inhibition [23]	SMILES	MIC [3]	MIC [4]	MIC [5]	Ki [6]	Ki [7]	Ki [9]	inhibition [10]	Ki [11]	Ki [12]	Ki [16]	FIC [17]	further results
< 50%	< 30%	< 30%	< 30%	< 50%	< 50%	< 30%	< 50%	< 50%	S=c1[nH]nc(Cc2ccccc2)n1CCc1ccccc1	–	–	–	–	–	–	–	–	–	–	–	inhibition [24]: < 30%
< 50%	< 30%	< 30%	< 30%	< 50%	< 50%	< 30%	< 50%	< 50%	S=c1[nH]nc(Cc2ccc3ccccc3c2)n1-c1ccc(OCc2ccccc2)cc1	–	–	–	–	–	–	–	–	–	–	–	inhibition [24]: < 30%
